According to ChEMBL document CHEMBL4261553 (Medchemcomm, 2017):

Assays:
[1] = target: 5-hydroxytryptamine receptor 2A (Homo sapiens, UniProt P28223); experiment: Displacement of [3H]-ketanserin from human 5-HT2A receptor expressed in CHOK1 cell membranes after 60 mins by microbeta scintillation counting method; assay type: cell-based
[2] = target: T1, 5-hydroxytryptamine receptor 1A (Homo sapiens, UniProt P08908); experiment: Displacement of [3H]-8-OH-DPAT from human 5-HT1A receptor expressed in CHOK1 cell membranes after 60 mins by microbeta scintillation counting method
T1 sequence (P08908 whole entry): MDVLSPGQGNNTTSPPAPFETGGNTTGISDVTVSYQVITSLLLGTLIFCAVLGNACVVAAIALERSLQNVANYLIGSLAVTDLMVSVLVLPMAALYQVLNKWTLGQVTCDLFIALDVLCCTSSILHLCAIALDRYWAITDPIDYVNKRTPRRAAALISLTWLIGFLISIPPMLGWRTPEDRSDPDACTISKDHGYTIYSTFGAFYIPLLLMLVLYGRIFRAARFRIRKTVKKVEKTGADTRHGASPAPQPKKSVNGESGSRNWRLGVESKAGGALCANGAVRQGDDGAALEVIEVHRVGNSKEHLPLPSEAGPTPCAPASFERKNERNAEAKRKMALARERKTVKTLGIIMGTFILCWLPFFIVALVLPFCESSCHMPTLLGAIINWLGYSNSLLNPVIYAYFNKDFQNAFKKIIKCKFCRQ
Summary of the method: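 Membranes from CHO-K1 cells stably expressing human receptor, 10 µg protein/well, in 50 mM Tris pH 7.4 with 10 mM MgSO4, 0.5 mM EDTA, 0.1% ascorbic acid. Compounds at 6 concentrations, 10^-10 to 10^-5 M final, in duplicate; 27 °C. GF/C filtration, cold Tris washes. Ki by one-site fit and Cheng–Prusoff.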

Sequence of 5-hydroxytryptamine receptor 2A (P28223 whole entry): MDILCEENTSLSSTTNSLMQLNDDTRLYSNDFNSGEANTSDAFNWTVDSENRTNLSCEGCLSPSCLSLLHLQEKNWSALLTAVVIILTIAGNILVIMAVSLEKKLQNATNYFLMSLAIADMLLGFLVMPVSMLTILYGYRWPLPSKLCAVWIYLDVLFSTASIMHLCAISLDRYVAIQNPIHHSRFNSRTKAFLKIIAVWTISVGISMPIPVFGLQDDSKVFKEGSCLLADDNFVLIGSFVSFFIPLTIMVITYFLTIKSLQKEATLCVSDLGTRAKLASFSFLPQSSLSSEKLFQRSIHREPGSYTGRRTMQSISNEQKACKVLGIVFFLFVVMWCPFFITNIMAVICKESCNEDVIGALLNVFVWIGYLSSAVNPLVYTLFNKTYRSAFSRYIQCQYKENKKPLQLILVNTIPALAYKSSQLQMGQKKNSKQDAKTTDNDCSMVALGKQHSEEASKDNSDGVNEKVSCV

| Structure (SMILES) | Ki [1] [nM] | Ki [2] [nM] |
| --- | --- | --- |
| CC(=O)c1c(C)cc2oc(=O)cc(C)c2c1OCCCN1CCN(c2ccccc2F)CC1 | 28 | 0.3 |
| COc1cccc(N2CCN(CCCCOc3cc(C)cc4oc(=O)cc(C)c34)CC2)c1 | 184 | 1 |
| Cc1cc(OCCCN2CCN(c3cccc(Cl)c3Cl)CC2)c2c(C)cc(=O)oc2c1 | 42 | 4 |
| CC(=O)c1c(C)cc2oc(=O)cc(C)c2c1OCCCCN1CCOCC1 | 4460 | 250 |
| Cc1cc(OCCCCN2CCN(c3ccncc3)CC2)c2c(C)cc(=O)oc2c1 | > 5000 | 389 |
| Cc1cc(OCCCN2CCN(c3cnccn3)CC2)c2c(C)cc(=O)oc2c1 | 4570 | 186 |
| Cc1cc(OCCCN2CCN(c3ccc([N+](=O)[O-])cc3)CC2)c2c(C)cc(=O)oc2c1 | > 10000 | 1210 |
| COc1cccc(N2CCN(CCCCOc3c(C(C)=O)c(C)cc4oc(=O)cc(C)c34)CC2)c1 | 520 | 15 |
| CC(=O)c1c(C)cc2oc(=O)cc(C)c2c1OCCCCN1CCN(c2ccc(Cl)cc2)CC1 | 1.7 | 7 |
| Cc1cc(OCCCCN2CCN(c3cccc(Cl)c3Cl)CC2)c2c(C)cc(=O)oc2c1 | 167 | 8 |
| CC(=O)c1c(C)cc2oc(=O)cc(C)c2c1OCCCCN1CCN(c2ccncc2)CC1 | 1590 | 308 |
| COc1cccc(N2CCN(CCCOc3cc(C)cc4oc(=O)cc(C)c34)CC2)c1 | 106 | 6 |
| CC(=O)c1c(C)cc2oc(=O)cc(C)c2c1OCCCN1CCN(c2cccc(Cl)c2Cl)CC1 | 66 | 0.4 |
| CC(=O)c1c(C)cc2oc(=O)cc(C)c2c1OCCCCN1CCN(c2ccccc2F)CC1 | 9 | 0.7 |
| CC(=O)c1c(C)cc2oc(=O)cc(C)c2c1OCCCN1CCN(c2ccncc2)CC1 | > 10000 | 154 |
| CC(=O)c1c(C)cc2oc(=O)cc(C)c2c1OCCCCN1CCN(c2ccc([N+](=O)[O-])cc2)CC1 | 46 | 33 |
| Cc1cc(OCCCCN2CCN(c3ccccc3C#N)CC2)c2c(C)cc(=O)oc2c1 | 112 | 1.5 |
| CC(=O)c1c(C)cc2oc(=O)cc(C)c2c1OCCCCN1CCN(c2cccc(Cl)c2Cl)CC1 | 2650 | 250 |
| CC(=O)c1c(C)cc2oc(=O)cc(C)c2c1OCCCN1CCN(c2ccc(Cl)cc2)CC1 | 4 | 1.2 |

Further lines, results first:

| Ki [1] [nM] | Ki [2] [nM] | Structure (SMILES) |
| --- | --- | --- |
| 465 | 60 | Cc1cc(OCCCCN2CCN(c3ccc(Cl)cc3)CC2)c2c(C)cc(=O)oc2c1 |
| > 10000 | 1300 | Cc1cc(OCCCN2CCOCC2)c2c(C)cc(=O)oc2c1 |
| 64 | 0.3 | CC(=O)c1c(C)cc2oc(=O)cc(C)c2c1OCCCN1CCN(c2ccccc2C#N)CC1 |
| 48 | 0.4 | COc1cccc(N2CCN(CCCOc3c(C(C)=O)c(C)cc4oc(=O)cc(C)c34)CC2)c1 |
| 286 | 159 | CC(=O)c1c(C)cc2oc(=O)cc(C)c2c1OCCCN1CCN(c2ccc([N+](=O)[O-])cc2)CC1 |
| > 10000 | 3500 | Cc1cc(OCCCCN2CCOCC2)c2c(C)cc(=O)oc2c1 |
| 3000 | 11 | CC(=O)c1c(C)cc2oc(=O)cc(C)c2c1OCCCN1CCN(c2cnccn2)CC1 |
| 2300 | 6.7 | Cc1cc(OCCCCN2CCN(c3cnccn3)CC2)c2c(C)cc(=O)oc2c1 |
| 200 | 3 | Cc1cc(OCCCN2CCN(c3ccccc3C#N)CC2)c2c(C)cc(=O)oc2c1 |
| 2500 | 4.8 | CC(=O)c1c(C)cc2oc(=O)cc(C)c2c1OCCCCN1CCN(c2cnccn2)CC1 |
| 120 | 1.7 | Cc1cc(OCCCCN2CCN(c3ccccc3F)CC2)c2c(C)cc(=O)oc2c1 |
| > 10000 | 809 | Cc1cc(OCCCCN2CCN(c3ccc([N+](=O)[O-])cc3)CC2)c2c(C)cc(=O)oc2c1 |
| 55 | 3 | Cc1cc(OCCCN2CCN(c3ccccc3F)CC2)c2c(C)cc(=O)oc2c1 |
| 70 | 161 | Cc1cc(OCCCN2CCN(c3ccc(Cl)cc3)CC2)c2c(C)cc(=O)oc2c1 |
| > 10000 | 850 | CC(=O)c1c(C)cc2oc(=O)cc(C)c2c1OCCCN1CCOCC1 |
| > 5000 | 450 | Cc1cc(OCCCN2CCN(c3ccncc3)CC2)c2c(C)cc(=O)oc2c1 |
